Reference: ChEMBL document CHEMBL5053518, “1,5,6,7-Tetrahydro-4H-indazol-4-ones as human neutrophil elastase (HNE) inhibitors” (Bioorg Med Chem Lett, 2021)
Activity calls are given as the source filed them. No cut-off for these calls is given here.

Test system: not listed separately
Assay: Stability in aqueous buffer assessed as half life
Assay type: physicochemical
Settings: aqueous buffer

Row | half-life [h] | Structure (SMILES)
1 | 3.91 | O=C(C1CC1)n1cc2c(n1)CCC(Br)(Br)C2=O
2 | 0.645 | O=C1c2cnn(C(=O)C3CC3)c2CCC1Br (stereo not given)

Same assay, conditions: buffer

Row | t1/2 [h] | Structure (SMILES)
3 | 1.64 | Cc1cccc(C(=O)n2ncc3c2CCCC3=O)c1
4 | 0.952 | O=C(C1CC1)n1ncc2c1CCC(Br)(Br)C2=O
5 | 1.9123 | O=C1c2cn(C(=O)C3CC3)nc2CCC1Br (stereo not given)

Target: T1, Neutrophil elastase (Homo sapiens) (UniProt P08246)
T1 sequence (whole entry): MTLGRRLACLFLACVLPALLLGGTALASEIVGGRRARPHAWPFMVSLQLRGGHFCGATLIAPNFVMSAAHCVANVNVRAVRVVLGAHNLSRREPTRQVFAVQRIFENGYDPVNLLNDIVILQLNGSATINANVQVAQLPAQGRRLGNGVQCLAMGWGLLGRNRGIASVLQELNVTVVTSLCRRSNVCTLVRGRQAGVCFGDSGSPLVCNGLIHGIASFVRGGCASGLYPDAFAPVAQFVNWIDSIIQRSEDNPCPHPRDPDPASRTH
Assay: Inhibition of human neutrophil elastase at 50 uM
Settings: not given
Outline: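 Human neutrophil elastase inhibition was tested up to a highest concentration of 50 μM. Active compounds were given as Ki values, reported as mean ± SD of three independent experiments.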

Row | Structure (SMILES) | inhibition
6 | O=C1CCCc2nn(-c3cccc(C(F)(F)F)c3)cc21 | inactive
7 | O=C1CCCc2nn(Cc3ccccc3)cc21 | inactive
8 | O=C1CCCc2c1cnn2Cc1cccc(C(F)(F)F)c1 | inactive
9 | CC(C)(C)OC(=O)n1cc2c(n1)CCC(Br)C2=O (stereo not given) | inactive
10 | Cc1cccc(C(=O)NC2CCCc3c2cnn3-c2ccccc2)c1 (stereo not given) | inactive
11 | CC(C)(C)OC(=O)N1CCN(C(=O)Cn2cc3c(n2)CCCC3=O)CC1 | inactive
12 | O=C1CCCc2nn(Cc3cccc(C(F)(F)F)c3)cc21 | inactive
13 | O=C1CCCc2c1cnn2Cc1ccccc1 | inactive

Other lines, results leading:

Row | inhibition | Structure (SMILES)
14 | inactive | O=C1CCCc2c1cnn2-c1cccc(C(F)(F)F)c1
15 | inactive | O=C(NC1CCCc2c1cnn2-c1ccccc1)C1CC1 (stereo not given)
16 | inactive | CC(C)(C)OC(=O)N1CCN(C(=O)Cn2ncc3c2CCCC3=O)CC1
17 | inactive | O=C1c2cn(CC(=O)N3CCN(c4ccccc4)CC3)nc2CCC1Br (stereo not given)
18 | inactive | O=C(C1CC1)N(C(=O)C1CC1)C1CCCc2c1cnn2-c1ccccc1 (stereo not given)
19 | inactive | O=C1c2cnn(CC(=O)N3CCN(c4ccccc4)CC3)c2CCC1Br (stereo not given)
20 | inactive | O=C1CCCc2nn(CC(=O)N3CCNCC3)cc21
